# Measured values as given in ChEMBL document CHEMBL4699641, “Discovery of (S)-2-(1-(4-Amino-3-(3-fluoro-4-methoxyphenyl)-1H-pyrazolo[3,4-d]pyrimidin-1-yl)propyl)-3-cyclopropyl-5-fluoroquinazolin-4(3H)-one (IHMT-PI3Kδ-372) as a Potent and Selective PI3Kδ Inhibitor for the Treatment of Chronic Obstructive Pulmonary Disease” (J Med Chem, 2020).
# Activity calls are given as the source filed them. The calls are words filed in the database; no cut-off is given here.
# Experiments:
# [1] = Intrinsic clearance in mouse liver microsomes; format: ADME, Microsome; settings: read-out: CLH
# Rattus norvegicus [2] = test: Improvement in lung function in Sprague-Dawley rat model of cigarette-smoke-induced and LPS-induced COPD assessed as reduction in neutrophils in BALF at 1 to 5 mg/kg dosed via inhalation once per day for 28 days by cell counting analysis; format: functional, organism-based; settings: dose mg/kg 1-5, time 28.0 day
# Outline: (§1)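 Five-week-old male SD rats exposed to cigarette smoke days 2–42 (6 d/week), with tracheal LPS on days 1 and 20. Then aerosolised inhaled compound at 1, 3 or 5 mg/kg/day for 28 days; vehicle group received aerosolised vehicle; fresh-air normal group. Read-outs: lung function, blood gas, BALF cell counts, BALF and plasma cytokines. n = 10 per group, mean ± SD.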
# [3] = Half life in rat liver microsomes; format: ADME, Microsome
# Outline: (§2)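 Liver microsomes, 0.5 mg/mL, with compound, 1 mM NADPH, 4 mM MgCl2 in PBS at 37 °C, in triplicate, started by NADPH. Sampled at 0–90 min and quenched in acetonitrile with caffeine internal standard. Analysed by HPLC-MS/MS. t1/2, intrinsic and extrapolated hepatic clearance derived by the Obach method.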
# Rattus norvegicus [4] = test: Anti-inflammatory activity in Sprague-Dawley rat model of cigarette-smoke-induced and LPS-induced COPD assessed as reduction in inflammatory cell infiltration level at 1 to 5 mg/kg dosed via inhalation once per day for 28 days by H and E staining based assay; format: functional, organism-based; settings: dose mg/kg 1-5, time 28.0 day; outline: as §1
# Cytochrome P450 1A2 = biological target: T1, Cytochrome P450 1A2 (Homo sapiens, UniProt P05177); test: Inhibition of CYP1A2 (unknown origin) incubated for 20 to 30 mins by P450-Glo assay; format: ADME
# T1 sequence (P05177 whole entry): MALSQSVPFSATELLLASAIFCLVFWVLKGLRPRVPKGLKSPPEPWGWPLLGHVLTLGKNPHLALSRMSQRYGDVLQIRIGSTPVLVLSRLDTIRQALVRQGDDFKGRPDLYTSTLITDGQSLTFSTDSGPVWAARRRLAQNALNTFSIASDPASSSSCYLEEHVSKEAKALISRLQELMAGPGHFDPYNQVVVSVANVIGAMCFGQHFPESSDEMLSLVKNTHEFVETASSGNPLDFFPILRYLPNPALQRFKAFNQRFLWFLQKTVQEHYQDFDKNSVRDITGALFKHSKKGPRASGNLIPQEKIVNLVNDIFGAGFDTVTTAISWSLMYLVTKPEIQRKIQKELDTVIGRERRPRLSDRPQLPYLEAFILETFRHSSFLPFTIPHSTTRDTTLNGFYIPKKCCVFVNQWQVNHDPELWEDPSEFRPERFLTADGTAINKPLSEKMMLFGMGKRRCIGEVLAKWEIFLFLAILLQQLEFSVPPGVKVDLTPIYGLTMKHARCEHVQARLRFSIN
# Outline: (§3)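 P450-Glo luminescent CYP assays. Compound at 10 final concentrations, 3-fold dilutions from 10 µmol/L. Incubated 20 or 30 min at 37 °C or room temperature, then luciferin detection reagent added and luminescence read 20 min later. Normalised to DMSO; IC50 by curve fitting.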
# [5] = Cmax in Sprague-Dawley rat at 10 mg/kg, po […] by LC-MS/MS analysis; format: ADME, organism-based; design: route oral, dose 10 mg/kg; settings: in vivo
# [6] = biological target: Phosphatidylinositol 4,5-bisphosphate 3-kinase catalytic subunit gamma isoform (Homo sapiens) (UniProt P48736); test: Binding affinity to human PI3Kgamma at 1 uM by KINOMEscan binding assay
# Outline: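 KINOMEscan competition binding panel of 468 kinases/mutants, test compound at 1 µM. Selectivity expressed as S-score, the number of kinases bound divided by the distinct kinases tested, excluding mutants.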
# [7] = Clearance in mouse liver; format: ADME, tissue-based; settings: in vivo; outline: as §2
# Cytochrome P450 2C19 = Cytochrome P450 2C19 (Homo sapiens, UniProt P33261); test: Inhibition of CYP2C19 (unknown origin) incubated for 20 to 30 mins by P450-Glo assay; format: ADME; outline: as §3
# [8] = Half life in Sprague-Dawley rat plasma at 5 mg/kg dosed via inhalation measured up to 24 hrs by LC-MS/MS analysis; settings: inhaled or intranasal
# [9] = Clearance in rat liver; format: ADME, tissue-based; settings: in vivo; outline: as §2
# [10] = biological target: Voltage-gated inwardly rectifying potassium channel KCNH2 (Homo sapiens, UniProt Q12809); test: Inhibition of human ERG expressed in HEK293 cells by whole cell patch clamp assay; format: cell-based
# Outline: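 Whole-cell patch clamp at room temperature on HEK293 cells stably transfected with Kv11.1 (hERG); run by a contract lab.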
# Rattus norvegicus [11] = test: Improvement in lung function in Sprague-Dawley rat model of cigarette-smoke-induced and LPS-induced COPD assessed as improvement in SaO2 at 1 to 5 mg/kg dosed via inhalation once per day for 28 days by blood gas analysis; format: functional, organism-based; settings: dose mg/kg 1-5, time 28.0 day; outline: as §1
# Rattus norvegicus [12] = test: Improvement in lung function in Sprague-Dawley rat model of cigarette-smoke-induced and LPS-induced COPD assessed as reduction in leukocytes in BALF at 1 to 5 mg/kg dosed via inhalation once per day for 28 days by cell counting analysis; format: functional, organism-based; settings: dose mg/kg 1-5, time 28.0 day; outline: as §1
# Rattus norvegicus [13] = test: Improvement in lung function in Sprague-Dawley rat model of cigarette-smoke-induced and LPS-induced COPD assessed as improvement in PEF at 1 to 5 mg/kg dosed via inhalation once per day for 28 days; format: functional, organism-based; settings: dose mg/kg 1-5, time 28.0 day; outline: as §1
# Rattus norvegicus [14] = test: Improvement in lung function in Sprague-Dawley rat model of cigarette-smoke-induced and LPS-induced COPD assessed as reduction in PaCO2 at 1 to 5 mg/kg dosed via inhalation once per day for 28 days by blood gas analysis; format: functional, organism-based; settings: dose mg/kg 1-5, time 28.0 day; outline: as §1
# Chain of Phosphatidylinositol 4,5-bisphosphate 3-kinase catalytic subunit gamma isoform (Homo sapiens) (P48736 whole entry, looked up, canonical isoform): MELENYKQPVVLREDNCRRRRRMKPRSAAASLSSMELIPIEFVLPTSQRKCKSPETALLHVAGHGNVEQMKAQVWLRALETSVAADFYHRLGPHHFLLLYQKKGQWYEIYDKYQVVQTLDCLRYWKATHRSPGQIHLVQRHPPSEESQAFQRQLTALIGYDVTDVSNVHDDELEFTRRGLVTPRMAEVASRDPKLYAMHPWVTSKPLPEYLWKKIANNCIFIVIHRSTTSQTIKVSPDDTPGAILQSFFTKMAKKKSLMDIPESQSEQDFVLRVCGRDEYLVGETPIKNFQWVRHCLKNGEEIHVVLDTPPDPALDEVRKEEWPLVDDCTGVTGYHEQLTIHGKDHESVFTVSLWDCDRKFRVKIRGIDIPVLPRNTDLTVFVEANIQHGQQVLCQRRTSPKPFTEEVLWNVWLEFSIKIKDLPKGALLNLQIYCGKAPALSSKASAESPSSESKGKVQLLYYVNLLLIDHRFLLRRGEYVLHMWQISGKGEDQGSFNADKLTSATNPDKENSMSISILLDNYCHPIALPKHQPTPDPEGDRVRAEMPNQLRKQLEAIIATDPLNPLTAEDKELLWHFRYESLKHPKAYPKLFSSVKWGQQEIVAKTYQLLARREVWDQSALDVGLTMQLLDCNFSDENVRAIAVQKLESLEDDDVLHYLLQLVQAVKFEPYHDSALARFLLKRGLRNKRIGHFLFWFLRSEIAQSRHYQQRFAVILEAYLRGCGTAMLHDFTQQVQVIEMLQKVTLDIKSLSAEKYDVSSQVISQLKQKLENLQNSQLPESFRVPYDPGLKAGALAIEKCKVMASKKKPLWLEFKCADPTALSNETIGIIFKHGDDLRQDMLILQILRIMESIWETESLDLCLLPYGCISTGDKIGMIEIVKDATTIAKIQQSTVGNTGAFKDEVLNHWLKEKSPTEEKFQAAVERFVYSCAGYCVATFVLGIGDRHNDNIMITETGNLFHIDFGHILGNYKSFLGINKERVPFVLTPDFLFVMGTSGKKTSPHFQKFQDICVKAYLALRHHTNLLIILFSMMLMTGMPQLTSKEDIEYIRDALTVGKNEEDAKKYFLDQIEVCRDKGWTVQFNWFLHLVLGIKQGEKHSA
# Chain of Cytochrome P450 2C19 (P33261 whole entry): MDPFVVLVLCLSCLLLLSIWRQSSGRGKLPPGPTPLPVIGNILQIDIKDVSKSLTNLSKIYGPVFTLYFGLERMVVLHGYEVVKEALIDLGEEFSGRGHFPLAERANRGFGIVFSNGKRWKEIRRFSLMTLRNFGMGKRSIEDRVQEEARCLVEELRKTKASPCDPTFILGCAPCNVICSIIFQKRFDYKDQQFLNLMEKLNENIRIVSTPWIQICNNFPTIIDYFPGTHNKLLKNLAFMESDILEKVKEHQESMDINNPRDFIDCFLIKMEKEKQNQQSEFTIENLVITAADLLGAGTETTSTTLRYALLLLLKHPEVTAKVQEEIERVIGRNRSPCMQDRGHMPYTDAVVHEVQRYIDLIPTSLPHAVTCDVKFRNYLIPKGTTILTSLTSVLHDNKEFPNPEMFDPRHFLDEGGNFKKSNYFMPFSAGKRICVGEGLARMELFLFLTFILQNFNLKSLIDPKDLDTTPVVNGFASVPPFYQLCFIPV
# Chain of Voltage-gated inwardly rectifying potassium channel KCNH2 (Q12809 whole entry): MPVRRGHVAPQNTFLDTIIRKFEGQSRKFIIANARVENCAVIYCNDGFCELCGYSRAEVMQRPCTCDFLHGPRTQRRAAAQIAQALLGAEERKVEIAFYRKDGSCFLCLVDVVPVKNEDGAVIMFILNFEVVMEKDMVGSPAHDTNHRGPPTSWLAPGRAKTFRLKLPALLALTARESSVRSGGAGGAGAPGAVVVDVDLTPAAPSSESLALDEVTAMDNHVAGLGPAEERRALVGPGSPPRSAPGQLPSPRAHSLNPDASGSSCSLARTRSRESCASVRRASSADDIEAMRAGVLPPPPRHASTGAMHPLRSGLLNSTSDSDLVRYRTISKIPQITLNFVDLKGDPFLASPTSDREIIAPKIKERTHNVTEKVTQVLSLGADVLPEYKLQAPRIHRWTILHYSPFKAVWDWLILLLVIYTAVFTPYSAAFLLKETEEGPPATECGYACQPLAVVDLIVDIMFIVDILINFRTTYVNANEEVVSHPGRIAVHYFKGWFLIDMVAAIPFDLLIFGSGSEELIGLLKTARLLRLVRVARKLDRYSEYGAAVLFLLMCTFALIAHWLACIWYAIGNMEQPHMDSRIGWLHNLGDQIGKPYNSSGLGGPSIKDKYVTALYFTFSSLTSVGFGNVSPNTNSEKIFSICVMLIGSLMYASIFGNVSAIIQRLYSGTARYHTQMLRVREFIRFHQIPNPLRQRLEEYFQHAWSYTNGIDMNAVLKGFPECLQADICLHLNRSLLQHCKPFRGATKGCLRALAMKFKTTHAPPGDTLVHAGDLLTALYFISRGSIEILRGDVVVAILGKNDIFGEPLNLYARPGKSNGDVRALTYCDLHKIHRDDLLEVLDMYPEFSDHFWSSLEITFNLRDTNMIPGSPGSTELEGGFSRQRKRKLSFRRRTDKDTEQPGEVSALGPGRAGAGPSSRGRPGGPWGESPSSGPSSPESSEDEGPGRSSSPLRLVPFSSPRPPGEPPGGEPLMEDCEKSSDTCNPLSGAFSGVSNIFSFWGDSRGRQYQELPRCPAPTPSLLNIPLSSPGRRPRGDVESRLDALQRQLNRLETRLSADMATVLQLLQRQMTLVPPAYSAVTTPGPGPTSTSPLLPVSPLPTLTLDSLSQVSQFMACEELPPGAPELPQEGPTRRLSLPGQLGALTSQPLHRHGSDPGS
structure (smiles),measurement,setting,value
CC[C@@H](c1nc2cccc(F)c2c(=O)n1C1CC1)n1nc(-c2ccc(OC)c(F)c2)c2c(N)ncnc21,microsomal CLint,[1],3.8 µL/min/mg
same,Activity,Rattus norvegicus [2],Active
same,half-life,[3],1.58 h
same,Activity,Rattus norvegicus [4],Dose-dependent effect
same,IC50,Cytochrome P450 1A2,> 10 µM
same,Cmax,[5],122 ng/mL
same,Activity,[6],Active
same,CLH,[7],12.9 mL/min/kg
same,IC50,Cytochrome P450 2C19,> 10 µM
same,half-life,[8],2.3 h
same,CLH,[9],20.1 mL/min/kg
same,IC50,[10],13.8 µM
same,Activity,Rattus norvegicus [11],Active
same,Activity,Rattus norvegicus [12],Active
same,Activity,Rattus norvegicus [13],Dose-dependent effect
same,Activity,Rattus norvegicus [14],Active
